Source: PubChem (several laboratories)
HTR2A ag: mouse HTR2A agonism via beta-arrestin recruitment; CHO-K1 mHTR2A beta-arrestin complementation, luminescence; percent of 30 µM serotonin response; AID 624169; 360,000 compounds, 0.66% hits; activation, % at 7.6 µM; P35363;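 active = activation above a run cutoff, the mean activation of all tested compounds plus 3 SD, cut at about 14% in these data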;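 note: 0% = plate median of compound wells and 100% = 30 µM serotonin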
MC4R ag barr: activates human MC4R beta-arrestin recruitment; P32245; U2OS MC4R beta-arrestin complementation, luminescence; percent of melanotan II response, DMSO zero; activation, % at 8.9 µM; 360,000 compounds, 0.98% hits; AID 540308;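 active = activation above a per-plate cutoff, the mean activation of sample wells on that plate plus 3 SD, cut at about 8% in these data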
Lipid droplet: hepatic lipid droplet formation modulation; inhibition, % at 6.5 µM; AML12 mouse hepatocytes, oleate lipid droplets, BODIPY imaging; 240,000 compounds, 0.4% hits;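 active = lipid droplet intensity inhibited by at least 50%, with more than 500 cells counted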
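Material: mouse AML12 hepatocyte cell line, fixed after treatment; Timing: compound with oleate, overnight; Technique: high-content imaging of BODIPY-stained droplets and DAPI nuclei; Probe or stimulus: oleate, 100 µM final; Dosing: compound at 6.5 µM only.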
MC4R antag cAMP: blocks human MC4R cAMP signaling. P32245. MC4R-expressing cells, MTII-stimulated cAMP, LANCE TR-FRET. inhibition, % at 6.5 µM. 360,000 compounds, 0.48% hits;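 active = inhibition above its plate's cutoff, the mean of tested wells on that plate plus 3 SD, cut at about 29% in these data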;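 note: 0% = Melanotan II alone and 100% = Melanotan II plus saturating MCL0020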
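Assay system: U2OS cells stably expressing human melanocortin 4 receptor (MC4R) / Dosing: 6.5 µM / Timing: compound 30 min, challenge 1 h, detection 1 h / Measured by: Eu-cAMP/anti-cAMP TR-FRET, emission 671 nm / Replicates: singlicate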
PREPL inhibitor: inhibitors of human prolyl oligopeptidase-like enzyme PREPL; AID 2751; 320,000 compounds, 0.68% hits; Q4J6C6; inhibition, % at 5.96 µM; recombinant PREPL, fluorescence polarization activity-based probe; in the data active = inhibition above about 43%;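 note: 0% = enzyme with DMSO and 100% = wells lacking enzyme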
NTR1 ag: NTR1 (human) agonism. NTR1-U2OS beta-arrestin-GFP spot imaging, agonist mode. 330,000 compounds, 0.17% hits. P30989. activation, % at 20 µM;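 active = activation at or above 40% of the spot to cytoplasm intensity ratio, with at least 20 cells analyzed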;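 note: 0% = DMSO without peptide and 100% = 100 nM NTR1 peptide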
MC4R barr ag: human MC4R beta-arrestin agonism confirmation | 2,400 compounds, 31% hits | shares compounds with MC4R ag barr | U2OS MC4R beta-arrestin recruitment, luminescence; scaled DMSO 0%, Melanotan II 100% | activation, % at 8.9 µM | AID 602192;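 active = mean activation across replicates above the hit cutoff set in the earlier primary screen, cut at about 8% in these data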
MOR DOR agonist: counter-screen for MC4R agonists: agonists of mu-delta opioid heterodimer; shares compounds with MC4R ag barr; U2OS PathHunter beta-arrestin, beta-gal luminescence; percent of deltorphin B response, DMSO zero; activation, % at 9.2 µM; 2,400 compounds, 5.8% hits; AID 602194;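 active = mean activation across replicates exceeds the hit threshold derived in the earlier primary screen, cut at about 18% in these data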;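 note: 100% = deltorphin B at 0.9 µM final and 0% = DMSO alone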
Target sequence (P35372 whole entry, looked up): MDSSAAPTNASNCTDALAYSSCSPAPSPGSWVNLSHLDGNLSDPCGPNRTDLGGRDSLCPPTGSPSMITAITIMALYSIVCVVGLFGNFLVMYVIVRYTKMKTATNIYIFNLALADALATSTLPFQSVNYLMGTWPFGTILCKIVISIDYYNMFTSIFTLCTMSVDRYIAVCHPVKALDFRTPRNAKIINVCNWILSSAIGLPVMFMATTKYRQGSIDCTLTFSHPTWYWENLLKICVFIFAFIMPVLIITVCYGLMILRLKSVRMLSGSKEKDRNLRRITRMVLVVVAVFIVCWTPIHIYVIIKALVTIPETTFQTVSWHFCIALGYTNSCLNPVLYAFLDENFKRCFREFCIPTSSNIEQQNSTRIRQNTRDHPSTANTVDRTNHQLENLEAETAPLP
Target sequence (P41143 whole entry, looked up): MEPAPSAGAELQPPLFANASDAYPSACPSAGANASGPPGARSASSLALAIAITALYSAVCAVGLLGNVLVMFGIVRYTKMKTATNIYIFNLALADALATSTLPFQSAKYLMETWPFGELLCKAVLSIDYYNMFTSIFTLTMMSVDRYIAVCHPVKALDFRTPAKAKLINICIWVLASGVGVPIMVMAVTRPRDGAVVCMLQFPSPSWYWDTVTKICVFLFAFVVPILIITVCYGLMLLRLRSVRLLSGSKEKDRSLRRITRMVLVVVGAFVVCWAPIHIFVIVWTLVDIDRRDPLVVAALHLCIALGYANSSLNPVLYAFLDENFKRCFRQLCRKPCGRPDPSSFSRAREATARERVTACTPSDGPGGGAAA
* = called active by the depositor; ? = inconclusive; · = no result given. The list is not random: actives were taken first. Their share in the collection is about 2.7%.

SMILES | HTR2A ag | MC4R ag barr | Lipid droplet | MC4R antag cAMP | PREPL inhibitor | NTR1 ag | MC4R barr ag | MOR DOR agonist
NC(C(=O)O)C(c1ccccc1)C(F)F (stereo unspecified) | · | · | -2.7 | · | 25.0 | -0.6 | · | ·
O=C(O)c1ccc(N=Cc2c(O)ccc3oc4c(c23)CCCC4)cc1 | -2.5 | 1.9 | · | 3.2 | 2.1 | 3.6 | · | ·
Cc1cc2nc(C)n(CCCN)c2cc1C | -9.0 | 0.5 | · | -4.7 | 5.8 | -0.9 | · | ·
Cc1cccc(OCC(=O)NCCNC(=O)c2ccco2)c1 | 9.7 | 0.1 | -6.1 | 12.3 | 0.7 | -1.7 | · | ·
COc1ccc(Cn2c(O)c(C=Nc3ccc(O)cc3)c3ccccc3c2=O)cc1 | -4.6 | -1.1 | 22.5 | 21.0 | 25.7 | 34.0 | · | ·
O=C(CNC(=O)c1ccc(Cl)cc1)OCn1nnc2ccccc2c1=O | 1.8 | -0.7 | · | 14.1 | -3.1 | -0.8 | · | ·
CCC(=O)N1CCc2cc(OC)c(OC)cc2C1COc1ccc(F)cc1 (stereo unspecified) | 2.6 | 0.7 | 27.1 | -3.7 | 12.1 | -0.6 | · | ·
O=C(CCCCCn1c(=S)[nH]c2ccc(N3CCOCC3)cc2c1=O)NCc1ccc2c(c1)OCO2 | -1.3 | 12.6* | 7.9 | 12.8 | 17.2 | 0.8 | -0.2 | 2.0
COc1cc(CN2C(=O)C(C)ON=C2c2ccccc2F)cc(OC)c1 (stereo unspecified) | -0.8 | 0.2 | · | 8.3 | · | · | · | ·
O=C(COc1ccccc1)N[C@@H]1c2ccccc2CC[C@H]1OCc1ccccc1 | 1.9 | 1.0 | · | -1.6 | · | 2.7 | · | ·
CC1CCN(C(=O)CSCC(=O)Nc2nc(-c3cccs3)cs2)CC1 | -3.0 | 0.5 | 46.8 | 7.2 | 11.0 | 1.6 | · | ·
Cc1ccc(-c2nc3ccccc3o2)cc1NC(=S)NC(=O)c1cc2ccccc2o1 | -0.8 | 17.0* | 2.0 | 1.1 | -3.5 | · | 11.3* | 4.7
Cc1cccc2c1nc(-c1ccccc1)n1nnnc21 | -3.2 | 13.3* | · | -3.6 | -2.0 | 3.7 | 2.2 | 4.2
Cn1c(SCC(=O)Nc2cccc(Br)c2)nnc1-c1cc2ccccc2o1 | -0.5 | 10.9* | 1.1 | 3.0 | -3.4 | 1.0 | 2.3 | 1.4
N#Cc1c(-c2ccccc2)cc(-c2ccc(O)cc2)nc1N | -8.2 | -0.4 | · | -12.3 | 8.8 | 4.4 | · | ·
CCN(CC)CCn1c2c(c(SCC(=O)Nc3ccc4c(c3)OCCO4)nc1=O)CCCC2 | -1.6 | 0.1 | · | 3.9 | 13.4 | -0.2 | · | ·
COc1ccccc1-c1cc(C(=O)Nc2cc(C)n(Cc3ccc(Cl)cc3)n2)no1 | 4.2 | 20.8* | · | 5.3 | 3.5 | 15.9 | 15.2* | 8.2
COc1ccc2nc(C)cc(SCC(=O)NNC(=O)COc3ccc(C)cc3)c2c1 | -1.5 | 10.2* | · | 7.4 | -14.5 | 2.7 | -2.4 | 1.8
CC1(C)C[C@H](O)[C@]2(CO)[C@H](O)C[C@]3(C)C(=CCC4[C@@]5(C)CC[C@H](O)C(C)(C)C5CC[C@]43C)[C@@H]2C1 (stereo partly specified) | 3.9 | 18.9* | · | 17.9 | 3.2 | 8.5 | 24.9* | 21.1*
c1ccc2nc3c(ccc4ccccc43)cc2c1 | 2.4 | -0.9 | · | -3.4 | · | · | · | ·
COC(=O)c1ccc(C2C(Oc3ccccc3)C(=O)N2CCc2ccc(F)cc2)cc1 (stereo unspecified) | 3.1 | 19.6* | · | 10.6 | -25.2 | 15.0 | 2.6 | 4.6
CCNC(=O)COc1ccc(-c2ccccc2)cc1 | -3.1 | 2.5 | 0.8 | 8.7 | 19.2 | -2.6 | · | ·
COc1cccc(-c2sc3ccccc3c2-c2ccc(OCCN3CCCC3)cc2)c1 | -13.7 | 10.5* | · | 10.2 | 5.7 | 11.7 | 46.2* | 12.3
COC(=O)C1=C(C)NC(C)=C(C(=O)OC)C1c1ccccc1OCc1c(C)no[n+]1[O-] | 1.8 | 0.0 | · | 5.2 | 8.1 | 0.5 | · | ·
COc1ccc(S(=O)(=O)N(C)c2ccc(C(=O)NCc3ccco3)cc2)cc1OC | 1.4 | -1.3 | 5.6 | 9.5 | -1.5 | 1.7 | · | ·
SMILES | HTR2A ag | MC4R ag barr | Lipid droplet | MC4R antag cAMP | PREPL inhibitor | NTR1 ag | MC4R barr ag | MOR DOR agonist
COc1ccccc1C1c2ccc3ccccc3c2Oc2ncn(CCN(C)C)c(=N)c21 (stereo unspecified) | -3.6 | 3.9 | -35.8 | -7.5 | -15.7 | 6.6 | · | ·
O=C(CCCCn1c(=O)c2ccccc2n(Cc2ccc(Cl)cc2)c1=O)NCc1ccco1 | 1.5 | 11.6* | -13.5 | -4.2 | 4.8 | 8.0 | 0.0 | 4.4
COc1ccc(Cn2c(C)c(C)c(C#N)c2NC(=O)Nc2ccc(Cl)cc2)cc1 | -3.4 | 12.7* | · | 12.3 | 6.8 | -1.1 | 1.3 | 5.4
Cc1ccc2[nH]c(O)c(N=NC(=O)C3CC3c3ccccc3)c2c1Br (stereo unspecified) | 1.6 | 17.9* | 18.3 | 8.4 | -7.2 | 20.6 | 3.3 | 1.7
COc1ccc(C(=O)COC(=O)c2c(-c3ccccc3)noc2C)c(OC)c1 | 10.1 | 13.8* | · | 7.0 | -9.3 | 1.8 | -0.2 | 1.9
COc1ccc(C(=O)Nc2ccc(N3CCCCC3)cc2)cc1Br | -1.0 | 12.8* | 17.8 | -2.4 | 2.8 | 2.6 | 2.3 | 8.4
CCc1nnc(NC(=O)c2ccc(COc3cccc(C)c3)o2)s1 | 1.8 | 14.0* | ? | 18.6 | -6.8 | -1.4 | 2.9 | 2.4
O=C(COC(=O)c1n[nH]c2ccccc12)NC(=O)NC12CC3CC(CC(C3)C1)C2 | 3.8 | 18.3* | · | 1.8 | 3.0 | 7.7 | 2.9 | 6.7
COc1ccc(C=C2SC(=S)N(CCCN3CCOCC3)C2=O)c(OC)c1 | 2.8 | 15.0* | · | 6.8 | · | · | 4.9 | 21.0*
O=C(NCc1ccco1)c1cccc(-c2ccc3nccn3c2)c1 | -0.5 | -1.9 | · | -12.9 | · | · | · | ·
NCc1ccccc1CS(=O)(=O)N1CCOCC1 | 0.1 | -1.2 | · | 11.5 | 5.6 | 0.7 | · | ·
O=[N+]([O-])c1cccc(S(=O)(=O)/N=C(/Nc2ccccc2)c2ccccc2)c1 | -3.6 | -0.4 | · | 13.5 | 0.1 | -0.6 | · | ·
CCCCCCCNC(=O)C1(CC2CC(c3ccc(Cl)cc3)=NO2)CCNCC1 (stereo unspecified) | -8.0 | 9.7* | -19.4 | 8.1 | 6.2 | 4.4 | 24.4* | 14.9
CCOc1ccccc1C(=O)NC(C)CCc1ccccc1 (stereo unspecified) | -0.7 | 1.6 | · | 4.5 | -2.1 | 1.2 | · | ·
CCOc1ccc2nc(NC(=O)CSc3nc4cccnc4n3C)sc2c1 | 2.0 | 15.7* | · | 2.5 | 4.8 | 1.6 | 8.9* | 6.5
CC(/C=C/C=C/c1ccccc1)=N/NC(=O)CNc1ccccc1C | 3.2 | 13.7* | -101.6 | -13.9 | 1.0 | 1.0 | 29.1* | 9.7
COc1ccc(C(C)=O)cc1COC(=O)c1ccc2c(c1)OCCO2 | 1.2 | 9.8* | · | -0.3 | 1.2 | 0.7 | 3.8 | 2.0
